From PubChem BioAssay
Most compounds without a hit are left out; they make up all but 9.3% or so of the library.
D1 mod: D1 CRE-luciferase signal change, two-sided – cell-based, HEK293 D1, dopamine EC30, D1 allosteric modulator project, primary screen; AID 641, 2007; 5.9% of 58,000 active; dopamine EC30 potentiation; actives deviate in either direction; B-score at 10 µM; D(1A) dopamine receptor (Homo sapiens), P21728;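 active = luminescence count or its row- and column-corrected plate score outside the 99.7% band of the plate's sample wells, on either side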
Target sequence (P21728 whole entry, looked up): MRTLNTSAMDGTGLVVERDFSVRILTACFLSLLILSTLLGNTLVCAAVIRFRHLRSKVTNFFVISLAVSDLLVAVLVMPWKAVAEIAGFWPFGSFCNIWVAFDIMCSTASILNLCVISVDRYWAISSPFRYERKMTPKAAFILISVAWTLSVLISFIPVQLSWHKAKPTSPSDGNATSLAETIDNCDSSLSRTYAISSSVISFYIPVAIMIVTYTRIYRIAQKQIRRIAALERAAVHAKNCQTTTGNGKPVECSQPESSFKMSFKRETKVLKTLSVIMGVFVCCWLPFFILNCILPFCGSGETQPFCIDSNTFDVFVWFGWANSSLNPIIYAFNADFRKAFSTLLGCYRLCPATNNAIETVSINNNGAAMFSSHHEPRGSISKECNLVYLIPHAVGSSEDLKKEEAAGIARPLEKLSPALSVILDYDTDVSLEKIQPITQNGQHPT
E coli WT exp: growth inhibitors of wild-type E. coli, primary screen, strain BW25113, expanded library, OD600. OD600 absorbance. growth inhibition, % at 100 µM. 0.15% of 98,000 active. AID 710, 2007;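 active = growth inhibition above about 50% at one test dose, limit read from the data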;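 note: growth measured after 20 h incubation at 37 °C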
Ecoli tolC: growth inhibitors of E. coli tolC mutant, primary screen, strain BW25113 ΔtolC::kan, 384-well; 2.2% of 65,000 active; OD615; growth inhibition, % at 10 µM (by protocol); AID 573, 2007;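 active = growth inhibition at or above a cutoff equal to the mean over every tested compound plus 3 SD, cut at about 60% in these data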;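 note: growth measured after 20 h incubation at 37 °C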
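Test system: tolC-deleted E. coli BW25113 | Medium: LB with kanamycin 50 µg/mL | Compound dosing: Single concentration, 10 µM final per compound | Schedule: 37 °C, 20 h exposure | Measured by: OD at 615 nm | Evaluation: Percent growth inhibition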
DAT uptake mod: changed hDAT dopamine uptake under cocaine IC80, either direction, primary screen, cocaine antagonist project, cell-based, LLC-PK1 hDAT, [14C]-dopamine uptake, MLSMR. AID 449768, 2010. B-score at 10 µM. 1.3% of 110,000 active. Sodium-dependent dopamine transporter (Homo sapiens), Q01959. LLC-PK1 hDAT cells, [14C]-dopamine uptake with cocaine IC80; actives deviate in either direction;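 active = Z score or B-score, a plate-position-corrected score, falls beyond the plate's 99.7% confidence bounds, in either direction; inactive = both scores lie inside the 99.7% bounds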
PostGolgi ctrl: growth inhibition of yeast control strain, primary screen, counter-screen for post-Golgi transport modulator project | 5% of 98,000 active | efflux-deficient yeast background strain, growth absorbance A615, 16 h | inhibition, % at 10 µM | AID 738, 2007
PostGolgi yeast: phenotypic screen on post-Golgi transport, primary screen; post-Golgi transport phenotypic cell assay; inhibition, % at 10 µM; 0.9% of 98,000 active;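 note: yeast cells grown in 1536-well plates; yeast grown about 18 h at 30C before absorbance read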
D1 PAM confirm: D1 receptor positive allosteric modulators, retest, confirmation, cell-based, HEK293 D1, CRE-luciferase, duplicate; shares compounds with D1 mod; dopamine EC30 potentiation; active compounds read high; luminescence at 10 µM; 88% of 2,200 active; AID 642, 2007;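 active = luminescence in either of two replicates above the same-plate mean plus 3 SD of the low-dose dopamine control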
D1 ag no DA: D1 receptor agonism without dopamine, confirmation, mechanism study for D1 allosteric modulator project, cell-based, HEK293 D1, CRE-luciferase, secondary assay 1; shares compounds with D1 mod; luminescence, no dopamine; active compounds read high; luminescence at 10 µM; 0.8% of 1,900 active; in the data active = luminescence above about 3900
Isoprot counter: counter-screen for D1 modulators: isoproterenol response in HEK293 cells; shares compounds with D1 mod; HEK293 D1 CRE-luciferase, isoproterenol EC30 counter-screen; calls only at 10 µM; 63% of 2,200 active; AID 647;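 active = luminescence in either replicate above plate mean of wells with a partly effective reference agonist dose plus 3 SD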;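 note: isoproterenol raises cAMP through native beta-adrenoceptor Gs so signal bypasses D1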
Hits are given with their value. Cut-off read from the data, not from the text of the source, unless noted: active = inhibition above about 30%; inactive = the rest.

Screening Cn1c(=O)c2[nH]cnc2n(-c2ccccc2)c1=O returned D1 mod 7.3, E coli WT exp inactive, Ecoli tolC inactive, DAT uptake mod inactive, PostGolgi ctrl inactive, PostGolgi yeast inactive, D1 PAM confirm 23812, D1 ag no DA inactive and Isoprot counter active.
For O=C(C1CCCN1S(=O)(=O)c1cccc2cccnc12)N1CCn2c1nc1ccccc12 (stereo not drawn) the results were D1 mod inactive, E coli WT exp inactive, Ecoli tolC inactive, DAT uptake mod inactive, PostGolgi ctrl inactive and PostGolgi yeast inactive.
Screening Cc1ccc(SCc2cc(=O)[nH]c(/N=C(\N)Nc3ccc(C)c(C)c3)n2)cc1 returned E coli WT exp inactive, DAT uptake mod inactive, PostGolgi ctrl inactive and PostGolgi yeast inactive.
COc1ccc(OC)c(C2/C(=C(\O)c3c(C)nc4ccccn34)C(=O)C(=O)N2CCCN(C)C)c1 (stereo not drawn) was read as D1 mod inactive and Ecoli tolC inactive.
COc1cccc(N(C(=O)c2cccs2)c2nc3ccccc3s2)c1 was read as D1 mod 7.6, E coli WT exp inactive, Ecoli tolC inactive, DAT uptake mod inactive, PostGolgi ctrl inactive, PostGolgi yeast inactive, D1 PAM confirm 7024 and Isoprot counter active.
Nc1c(C(=O)OCC2CCCO2)c2nc3ccccc3nc2n1-c1ccc2c(c1)OCCO2 (stereo not drawn) was read as D1 mod 5.1, E coli WT exp inactive, Ecoli tolC inactive, DAT uptake mod inactive, PostGolgi ctrl inactive, PostGolgi yeast 43, D1 PAM confirm inactive and Isoprot counter inactive.
Screening COc1ccccc1C(=O)Oc1ccc(C(C)(C)C)cc1 returned E coli WT exp inactive, DAT uptake mod inactive, PostGolgi ctrl inactive and PostGolgi yeast inactive.
`Cc1cc(Cl)c(S(=O)(=O)N2CCCCCC2)cc1OCC(N)=O` gave D1 mod inactive, E coli WT exp inactive, Ecoli tolC inactive, DAT uptake mod inactive, PostGolgi ctrl inactive and PostGolgi yeast inactive.
Screening CCOc1ccc(-c2ncncc2-c2ccc(OC)cc2)c(O)c1 returned D1 mod inactive, E coli WT exp inactive, Ecoli tolC inactive, DAT uptake mod inactive, PostGolgi ctrl inactive and PostGolgi yeast inactive.
For CCNc1nc(NCC)n2c(SCc3nc4ccccc4c(=O)[nH]3)nnc2n1 the results were D1 mod 27, E coli WT exp inactive, Ecoli tolC inactive, DAT uptake mod inactive, PostGolgi ctrl inactive, PostGolgi yeast inactive, D1 PAM confirm 21452, D1 ag no DA inactive and Isoprot counter active.
For C=C(C)C1Cc2c(C)nn(-c3nc(C)cc(C)n3)c2C1 (stereo not drawn) the results were D1 mod inactive, E coli WT exp inactive, Ecoli tolC inactive, DAT uptake mod inactive, PostGolgi ctrl inactive and PostGolgi yeast inactive.
Screening COc1ccc(OC)c(S(=O)(=O)N2CCC(C(=O)Nc3cc(C)ccc3C)CC2)c1 returned E coli WT exp inactive, DAT uptake mod inactive, PostGolgi ctrl inactive and PostGolgi yeast inactive.
For COc1cccc(Nc2ncnc3ccccc23)c1 the results were E coli WT exp inactive, DAT uptake mod inactive, PostGolgi ctrl inactive and PostGolgi yeast inactive.
Screening Cc1cc2oc(=O)cc(CN3CCCCC3C)c2c(C)c1Cl (stereo not drawn) returned D1 mod inactive, E coli WT exp inactive, Ecoli tolC inactive, DAT uptake mod inactive, PostGolgi ctrl inactive and PostGolgi yeast inactive.
CCCc1nc(C(C)(C)O)c(C(=O)O)n1Cc1ccc(-c2ccccc2-c2nn[nH]n2)cc1 was read as DAT uptake mod inactive.
For O=C(CCN1CCc2ccccc2C1)c1ccc2c(c1)OCCO2 the results were D1 mod inactive, E coli WT exp inactive, Ecoli tolC inactive, DAT uptake mod inactive, PostGolgi ctrl inactive and PostGolgi yeast inactive.
O=C(Nc1ccc2c(c1)OCCO2)c1ccccc1F was read as D1 mod inactive, E coli WT exp inactive, Ecoli tolC inactive, DAT uptake mod -1.8, PostGolgi ctrl inactive and PostGolgi yeast inactive.
For Cc1ccc(NC(=O)C2(N(CC(C)C)C(=O)Cn3nnnc3N)CCCCC2)cc1 the results were D1 mod 5.4, E coli WT exp inactive, Ecoli tolC inactive, DAT uptake mod inactive, PostGolgi ctrl inactive, PostGolgi yeast inactive, D1 PAM confirm inactive and Isoprot counter inactive.
Cc1cccn2c(=O)c3cc(C(=O)N4CCc5ccccc54)n(C)c3nc12 was read as D1 mod inactive and Ecoli tolC inactive.
`COC(=O)c1c(-c2ccccc2)csc1NC(=O)c1ccco1` gave D1 mod 4.93, E coli WT exp inactive, Ecoli tolC inactive, DAT uptake mod inactive, PostGolgi ctrl inactive, PostGolgi yeast inactive, D1 PAM confirm 6288, D1 ag no DA inactive and Isoprot counter inactive.
`COc1cc(-c2nnc3sc(C4CCCCC4)nn23)cc(OC)c1OC` gave D1 mod 7.4, E coli WT exp inactive, Ecoli tolC inactive, DAT uptake mod inactive, PostGolgi ctrl inactive, PostGolgi yeast inactive, D1 PAM confirm 15992, D1 ag no DA inactive and Isoprot counter active.
Screening O=C(c1ccccc1Cl)N1CCC(c2nc3c(nnn3Cc3ccco3)c(=O)[nH]2)CC1 returned D1 mod 6.06, E coli WT exp inactive, Ecoli tolC inactive, DAT uptake mod inactive, PostGolgi ctrl inactive, PostGolgi yeast inactive, D1 PAM confirm 11824, D1 ag no DA inactive and Isoprot counter active.
O=C(c1ccc2c(c1)OCO2)N1CCCc2ccccc21 was read as D1 mod inactive, E coli WT exp inactive, Ecoli tolC inactive, DAT uptake mod inactive, PostGolgi ctrl inactive and PostGolgi yeast inactive.
COc1ccc(NC(=O)C(=O)N2N=C(C(C)C)CC2(O)C(F)(F)F)cc1 (stereo not drawn) was read as E coli WT exp inactive, DAT uptake mod inactive, PostGolgi ctrl inactive and PostGolgi yeast inactive.
Screening COc1cccc(NC2=NCC(=O)N2Cc2cccs2)c1 returned D1 mod 4.16, E coli WT exp inactive, Ecoli tolC inactive, DAT uptake mod inactive, PostGolgi ctrl inactive, PostGolgi yeast inactive, D1 PAM confirm 8816, D1 ag no DA inactive and Isoprot counter inactive.
For C=CCn1c(SCCCCCC)nc(O)cc1=O the results were D1 mod inactive, E coli WT exp inactive, Ecoli tolC inactive, DAT uptake mod inactive, PostGolgi ctrl inactive and PostGolgi yeast inactive.
For CC(C)(C)NC(=O)c1cnn(-c2ccccc2)c1NC(=O)c1ccccc1 the results were E coli WT exp inactive, DAT uptake mod inactive, PostGolgi ctrl inactive and PostGolgi yeast inactive.
CCOc1ccc(C2Oc3nc(SC)nnc3-c3ccccc3N2C(C)=O)cc1OC (stereo not drawn) was read as D1 mod 8.36, E coli WT exp inactive, Ecoli tolC inactive, DAT uptake mod inactive, PostGolgi ctrl inactive, PostGolgi yeast inactive, D1 PAM confirm 11344, D1 ag no DA inactive and Isoprot counter inactive.
For Nc1ncnc2c1ncn2CCNCCc1ccccc1 the results were D1 mod inactive, E coli WT exp inactive, Ecoli tolC inactive, DAT uptake mod inactive, PostGolgi ctrl inactive and PostGolgi yeast inactive.
